Only some compounds are listed: those with a hit (about 4.6% of all), similar ones and a draw of the others.
OX1R antag-1 – antagonists of human orexin 1 receptor (OX1R); Orexin/Hypocretin receptor type 1 (Homo sapiens), O43613; OX1R-expressing cells, FRET antagonist read-out; inhibition, % at 6.6 µM; 330,000 compounds, 1.8% hits; AID 485270, 2010; in the data active = inhibition mostly above about 38%, no sharp cut-off; inactive = mostly below about 40%;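 also: 0% = agonist challenge alone and 100% = reference antagonist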
Target sequence (O43613 whole entry, looked up): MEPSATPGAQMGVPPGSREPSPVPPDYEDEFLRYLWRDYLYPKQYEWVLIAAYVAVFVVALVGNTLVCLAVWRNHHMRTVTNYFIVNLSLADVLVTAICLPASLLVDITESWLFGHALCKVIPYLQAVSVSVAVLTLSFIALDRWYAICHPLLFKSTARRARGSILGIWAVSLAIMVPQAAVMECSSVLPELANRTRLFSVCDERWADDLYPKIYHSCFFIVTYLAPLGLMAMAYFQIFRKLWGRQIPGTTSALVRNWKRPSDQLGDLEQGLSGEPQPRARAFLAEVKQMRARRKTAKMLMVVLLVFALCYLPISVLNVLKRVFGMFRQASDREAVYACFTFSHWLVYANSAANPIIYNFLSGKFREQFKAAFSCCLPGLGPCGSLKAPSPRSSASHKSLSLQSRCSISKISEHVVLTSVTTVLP
TAAR1 antagonist – human TAAR1 antagonists, primary screen, Fluo-8 calcium fluorescence, CHO RD-HGA16 cells. inhibition, % at 3 µM. antagonist. AID 624466, 2012. 360,000 compounds, 1.5% hits;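 active = inhibition above a per-plate cutoff, the mean inhibition of test compounds on that plate plus 3 SD, cut at about 49% in these data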;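 also: 0% = DMSO plus EC80 beta-PEA response and 100% = DMSO alone without agonist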
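Test system: CHO RD-HGA16 cells bearing hTAAR1 | Reagent: β-PEA, EC80 | Compound dosing: 3 µM, single point | Schedule: Dye loading 75 min at 37 °C, then 30 min room temperature | Signal: Calcium fluorescence with Fluo-8 | Evaluation: Percent inhibition of PEA-evoked calcium signal, max/basal emission ratio | Control set: DMSO-only wells and EC80 β-PEA-stimulated wells | Repeats: Singlicate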
CHO parental Ca – ATP-evoked calcium signal inhibitors, parental CHO, primary screen, counter-screen for OX1R antagonist project, cell-based, fluorescence, Fluo-8 calcium dye. parental CHO-K1, ATP-induced calcium, Fluo-8 fluorescence. inhibition, % at 5.6 µM. 330,000 compounds, 0.63% hits. AID 463079, 2010;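 active = inhibition above that plate's mean sample inhibition plus 3 SD, cut at about 26% in these data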;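 also: 0% = ATP-challenged DMSO wells and 100% = DMSO wells without ATP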
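Test system: untransfected parental CHO cell line; also added: ATP stimulus; dosing: 5.6 µM, single dose; signal: calcium-sensitive Fluo-8 fluorescence; measure: percent inhibition of ATP-evoked calcium rise, normalized to controls; benchmarks: low control ATP plus DMSO, high control DMSO only; replication: one well per compound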
GPR7 antagonist – GPR7 receptor antagonists, primary screen, cell-based, fluorescence, single concentration; AID 1861, 2009; 290,000 compounds, 1.1% hits; inhibition, % at 4.4 µM; GPR7-expressing cells, fluorescence antagonist assay; Neuropeptides B/W receptor type 1 (Homo sapiens), P48145; in the data active = inhibition above about 16%, passing the limit was not always enough;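 also: cells stimulated with the agonist NPW; 0% = agonist with vehicle and 100% = vehicle without agonist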
Target sequence (P48145 whole entry, looked up): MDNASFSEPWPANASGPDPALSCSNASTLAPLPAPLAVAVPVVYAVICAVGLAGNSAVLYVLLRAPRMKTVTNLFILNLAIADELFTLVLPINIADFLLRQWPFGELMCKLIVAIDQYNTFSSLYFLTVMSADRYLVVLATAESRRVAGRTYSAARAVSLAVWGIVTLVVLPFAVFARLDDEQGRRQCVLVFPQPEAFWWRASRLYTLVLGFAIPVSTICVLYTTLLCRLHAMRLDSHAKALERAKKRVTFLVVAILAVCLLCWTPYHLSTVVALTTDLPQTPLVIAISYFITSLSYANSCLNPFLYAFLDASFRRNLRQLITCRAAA
OX1R antag-2 – OX1R (HCRTR1) antagonists, primary screen, fluorescence, CHO/OX1R cells, Fluo-8 calcium, orexin A; Orexin/Hypocretin receptor type 1 (Homo sapiens), O43613; Fluo-8 calcium fluorescence; inhibition, % at 5 µM; 330,000 compounds, 0.43% hits;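 active = inhibition above its plate's threshold, mean inhibition of all tested compounds on the plate plus 3 SD, cut at about 37% in these data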;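 also: 0% = orexin A challenge wells and 100% = SB-334867-A antagonist wells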
TAAR1 ag – human TAAR1 agonists, primary screen, Fluo-8 calcium fluorescence, CHO RD-HGA16 cells. Trace amine-associated receptor 1 (Homo sapiens), Q96RJ0. vehicle wells 0%, saturating PEA agonist 100%. activation, % at 3 µM. 360,000 compounds, 0.99% hits. AID 624467, 2012;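 active = activation above the mean activation of all test compounds in the run plus 3 SD, cut at about 38% in these data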
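Assay system: CHO-derived RD-HGA16 cells with stable Gα16 and human TAAR1; timing: 17-24 h seeding, 75 min 37 °C dye, 30 min RT; read-out: % activation from peak over basal fluorescence ratio, DMSO-to-PEA scaled; measured by: kinetic Fluo-8 calcium fluorescence; benchmarks: low control DMSO, high control PEA (EC100); doses: 3 µM single concentration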
TAAR1 ag conf – human TAAR1 agonists, retest of hits, confirmation, Fluo-8 calcium fluorescence, CHO RD-HGA16 cells. shares compounds with TAAR1 ag. scaled: DMSO 0%, maximal phenethylamine 100%. activation, % at 3 µM. 2,400 compounds, 82% hits;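 active = activation above a cutoff set at the run's mean compound activation plus 3 SD, cut at about 39% in these data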
Ga16 nonsel ag – nonselective calcium mobilization agonists, CHO-Ga16 cells, counter-screen for hTAAR1 agonist project, cell-based, fluorescence, CHO-Ga16 parental line; shares compounds with TAAR1 ag; Fluo-8 calcium fluorescence; normalized to maximal ATP response, DMSO zero; activation, % at 3 µM; 2,400 compounds, 50% hits; AID 651787, 2012;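 active = activation above the run cutoff, the mean activation over all tested wells plus 3 SD, cut at about 12% in these data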;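 also: 0% = DMSO wells and 100% = maximal ATP response on the peak over basal ratio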
TAAR1 desensitize – TAAR1 desensitization by agonist hits, confirmation, counter-screen for TAAR1 agonist project, cell-based, fluorescence, tachyphylaxis; shares compounds with TAAR1 ag; CHO RD-HGA16 hTAAR1, Fluo-8 calcium, beta-PEA response inhibition; inhibition, % at 3 µM; 2,400 compounds, 46% hits;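 active = inhibition above the run cutoff, the mean inhibition of all test compounds plus 3 SD, cut at about 49% in these data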;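 also: beta-PEA stimulus applied at its EC80; loss of beta-PEA calcium signal after compound pretreatment read as receptor desensitization; 0% = DMSO with beta-PEA at EC80 and 100% = DMSO alone without agonist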
Ga16 nonsel ant – inhibition of ATP-evoked calcium response in CHO-Ga16 cells, counter-screen for TAAR1 agonist project, cell-based, fluorescence | shares compounds with TAAR1 ag | CHO-Ga16 ATP-induced calcium, Fluo-8 fluorescence | inhibition, % at 3 µM | 2,400 compounds, 39% hits | AID 651952, 2012;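 active = inhibition above the plate's mean compound inhibition plus 3 SD, computed per plate, cut at about 22% in these data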;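 also: 0% = EC80 ATP with DMSO and 100% = DMSO wells without ATP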
* hit, by the source's call; . = not tested or not shown.

SMILES	OX1R antag-1	TAAR1 antagonist	CHO parental Ca	GPR7 antagonist	OX1R antag-2	TAAR1 ag	TAAR1 ag conf	Ga16 nonsel ag	TAAR1 desensitize	Ga16 nonsel ant
CCCCCCCCN1C(=O)[C@@H](CC(=O)NCCc2ccccc2OC)C[C@@]2(C(=O)OC)C1=C[C@H](C(C)(C)C)O[C@@H]2C	.	16	.	.	.	75*	85*	0	52*	4
COc1ccc(OC)c(NC(=O)N2CCc3ccccc3C2)c1	10	-13	-17	-8	-27	44*	57*	1	9	11
COc1cc(OC)c(C(=O)OCC(=O)NCC2CCCCC2)cc1OC	.	-4	.	.	.	0	.	.	.	.
CC(C)Oc1ccc(F)cc1-c1cc(C(=O)NCc2cc(C(F)(F)F)cc(C(F)(F)F)c2)[nH]n1	.	6	.	.	.	0	.	.	.	.
COc1ccc(-c2nn(-c3ccccc3)cc2C(N)=O)cc1OC	9	-3	1	4	-26	1	.	.	.	.
CC1CC(=Cc2ccc([N+](=O)[O-])cc2)C(=O)O1 (stereo not given)	.	-12	.	.	.	1	.	.	.	.
O=C(O)c1ccccc1C(=O)NC1Cc2ccccc2C1	1	77*	-12	-5	3	85*	98*	16*	91*	6
Cc1cc(N/N=C/c2ccc(O)cc2O)nc(N2CCOCC2)n1	14	.	1	-10	-16	.	.	4	.	9
O=[N+]([O-])c1ccc2nonc2c1Nc1ccccc1	27*	24	-7	-20	-5	78*	5	1	-6	1
Cc1ccc(Nc2nc(N)c3ccccc3n2)cc1Cl	13	38	-8	-3	-20	50*	83*	24*	75*	8
CCC(=O)N=c1sc2c(C)cc(C)cc2n1CC(=O)OC	16	-31	-15	-6	-29	-1	.	.	.	.
O=C(CC1C(=O)NCCN1CC1CCCCC1)NCCc1ccc(F)cc1 (stereo not given)	10	-17	-18	13	-27	45*	50*	0	5	2
Clc1ccc(CONc2ncnc3nonc23)c(Cl)c1	18	23	11	-9	-1	17	.	.	.	.
O=C(Cn1sc2ccccc2c1=O)Nc1ccc(Cl)cc1	.	46	.	.	.	55*	55*	30*	23	29*
NC(=O)Nn1c(CCC(=O)O)ccc1-c1ccc(Cl)cc1	17	7	1	-6	0	0	.	.	.	.
Cc1nc2ncnn2c(N2CCN(C(c3ccccc3)c3ccccc3)CC2)c1C	1	39	16	-4	-5	49*	27	15*	17	9
C=CCNCCCOc1ccc(C(C)(C)c2ccccc2)cc1	1	-6	-5	-4	-17	61*	90*	25*	64*	17
CCc1ccc(CN2CCC(n3nccc3NC(=O)c3ccccc3)CC2)o1	1	-25	-20	-6	-7	1	.	.	.	.
O=C(CCNC(=O)c1ccccc1Cl)NCCc1ccc(C(F)(F)F)cc1	14	0	-15	3	-19	1	.	.	.	.
C=CC[C@@H](CC(=O)N(CCO)Cc1ccccc1)C(=O)NC[C@H](OC(=O)[C@@H](CC=C)CC(=O)OC(C)(C)C)c1ccccc1	11	71*	-20	.	0	63*	69*	21*	63*	30*
O=C(O)C1CCCCC1C(=O)NCCCc1ccccc1 (stereo not given)	10	0	-14	-19	-16	68*	50*	0	-3	-3
Cc1[nH]c2ccccc2c1SCC(=O)O	14	-9	-11	-7	-9	15	.	.	.	.
CCCCCCn1c(=O)[nH]c2nc3cc(N)ccc3nc2c1=O	18	57*	51*	16	75*	118*	95*	96*	68*	67*
O=C(O)c1cccc(-n2sc3ccccc3c2=O)c1	-7	-10	-6	.	-14	15	.	.	.	.
C=CCn1c(-c2cccs2)nc2ccccc21	52	-7	-7	-10	-14	3	.	.	.	.
SMILES	OX1R antag-1	TAAR1 antagonist	CHO parental Ca	GPR7 antagonist	OX1R antag-2	TAAR1 ag	TAAR1 ag conf	Ga16 nonsel ag	TAAR1 desensitize	Ga16 nonsel ant
O=C(Oc1ccc(Br)cc1C(=S)N1CCCC1)c1ccccc1F	18	57*	-15	-2	-12	94*	-3	3	8	7
CC(C)(c1ccccc1)c1ccc(OCCCNCCO)cc1	3	0	8	7	6	53*	85*	41*	44	16
CC(C)C(NC(=O)c1ccccc1F)C(=O)OCC(=O)c1ccc(F)cc1 (stereo not given)	17	4	-18	11	-17	5	.	.	.	.
CN1/C(=C\C=C2/SC(=S)NC2=O)C(C)(C)c2ccccc21	20	109*	95*	20	99*	289*	70*	85*	85*	86*
C[C@H](O)[C@@H]1C(=O)N2CCc3ccc(-c4ccccc4)cc3[C@@H]2C[C@@H]1N(C)C(=S)Nc1ccc(F)cc1	.	-3	.	.	.	66*	70*	34*	49*	46*
CCOc1cc(CNCCc2ccc(S(N)(=O)=O)cc2)ccc1OCc1ccc(Cl)cc1	13	47	61*	51*	77*	69*	85*	46*	91*	72*
Cc1cccc(NC(=O)c2ccc(COc3cccc4ccccc34)o2)n1	15	25	-24	-7	-41	-1	.	.	.	.
O=C(Nc1ccc(C(=O)O)cc1)/C(=C\c1ccc2c(c1)OCO2)NC(=O)c1ccccc1Cl	.	-7	.	.	.	0	.	.	.	.
Cc1cc(C)cc(NC(=S)N2CCN(c3ncc(C(F)(F)F)cc3Cl)CC2)c1	4	-13	-25	-6	-1	4	.	.	.	.
COc1cccc(/C=C/C(=O)Nc2ccc3nc4n(c(=O)c3c2)CCCC4)c1OC	20	0	-10	-10	-26	2	.	.	.	.
